In ChEMBL document CHEMBL3861952, “Donepezil-like multifunctional agents: Design, synthesis, molecular modeling and biological evaluation” (Eur J Med Chem, 2016):
The source made the active and inactive calls. The calls are words filed in the database; no cut-off is given here.

Experiments:
[1] = Antioxidant activity of the compound assessed as AAPH radical scavenging activity measured as trolox equivalent at 0.1 to 1 uM preincubated for 15 mins with fluorescein followed by addition of AAPH measured every min for 1 hr by oxygen radical absorbance capacity assay; type: functional
How it was run: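 ORAC: compound diluted in 75 mM PBS pH 7.4 (0.1–1 μM) and pre-incubated 15 min at 37 °C with 70 nM fluorescein. 12 mM AAPH then added and fluorescence (ex 485/em 520) read every minute for 1 h. Net area under the decay curve converted against a trolox standard curve; melatonin as reference.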

[2] = species on record: Homo sapiens; assay: Selectivity index, ratio of IC50 for human recombinant MAOB to IC50 for human recombinant MAOA
How it was run: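 Separate 30 min pre-incubations at 37 °C of serial inhibitor dilutions with recombinant human MAO-A (360 mU/mL) or MAO-B (67.5 mU/mL). Then 1 mM p-tyramine with HRP/Amplex UltraRed added, pH 7.4, and fluorescence followed ≥1 h. Index taken as IC50(MAO-B)/IC50(MAO-A); ≥3 experiments in triplicate.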

[3] = species on record: Homo sapiens; assay: Selectivity ratio of IC50 for human recombinant AChE to IC50 for human recombinant BuChE
[4] = Antioxidant activity of the compound assessed as time required to induce AAPH-mediated linoleic acid peroxidation (reference value: 40 to 60 mins); type: functional
[5] = Antioxidant activity of the compound assessed as DPPH radical scavenging activity after 60 mins by spectrophotometric method; type: functional
How it was run: (§1)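 DPPH scavenging: mixture shaken vigorously and left 60 min. Absorbance at 517 nm read and % activity calculated; trolox as comparator. Three replicates averaged.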

[6] = Antioxidant activity of the compound assessed as inhibition of Cu2+/ascorbic acid-induced H2O2 production at 0.1 to 1 uM after 10 mins by horse-radish peroxidase/amplex red-based fluorometric method; type: functional
How it was run: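 H2O2 generated by 0.2 μM Cu(II) plus 10 μM ascorbic acid, incubated 10 min at room temperature with varying compound concentrations. HRP/Amplex Red mixture then added to quantify H2O2 formed.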

[7] = Antioxidant activity of the compound assessed as DPPH radical scavenging activity at 50 uM after 60 mins by spectrophotometric method; type: functional; how it was run: as §1

| SMILES | Ratio IC50 [2] | Ratio IC50 [3] | other results |
| --- | --- | --- | --- |
| COc1ccc2[nH]cc(CCNC(C)=O)c2c1 |  |  | Activity [1]: 2.51 equiv |
| C#CCN(Cc1ccc2cccc(O)c2n1)C(C#N)C1CCN(Cc2ccccc2)CC1 (stereo not given) | > 9.8 | 2140 |  |
| C#CCN(Cc1ccc2cccc(O)c2n1)C(C#N)CCC1CCN(Cc2ccccc2)CC1 (stereo not given) | > 9.9 | 0.7 | TIME [4]: 0.833 to 1 h; Activity [5]: Dose-dependent effect; inhibition [6]: Active; Activity [1]: 1.12 equiv |
| C#CCN(Cc1ccc2cccc(O)c2n1)C(C#N)CC1CCN(Cc2ccccc2)CC1 (stereo not given) | > 8.2 | 1650 |  |
| C#CCN(CCCC1CCN(Cc2ccccc2)CC1)Cc1ccc2cccc(O)c2n1 | > 2.7 | 65 |  |
| C#CCN(CCC1CCN(Cc2ccccc2)CC1)Cc1ccc2cccc(O)c2n1 | > 2.8 | 52 |  |
| Cc1c(C)c2c(c(C)c1O)CCC(C)(C(=O)O)O2 (stereo not given) |  |  | TIME [4]: 1.67 to 2 h; Activity [7]: Active |
| C#CCN(Cc1ccc2cccc(O)c2n1)CC1CCN(Cc2ccccc2)CC1 | > 2.2 | 152 |  |
| C#CCN(Cc1ccc(O)c2ncccc12)C(C#N)CCC1CCN(Cc2ccccc2)CC1 (stereo not given) | 1.8 |  |  |
